Bioassay records: PubChem, several laboratories
TbMetRS inhib = blocks T. brucei methionyl-tRNA synthetase activity | inhibition, % at 11.9 µM | AID 624268 | purified T. brucei MetRS, ATP depletion, Kinase-Glo luminescence | hit rate 0.4% among 360,000;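 active = inhibition above a per-plate cutoff of the control wells' mean inhibition plus 3 SD, cut at about 5.5% in these data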;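 note: 0% = DMSO wells median and 100% = median of wells with control inhibitor compound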
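Material – parasite MetRS enzyme · Medium – HEPES-MgCl2-KCl buffer plus DTT, spermine, BSA, pyrophosphatase · Reagent – ATP, methionine and E. coli bulk tRNA substrates · Times – 15 min enzyme-compound preincubation, 2 h reaction, 10 min detection, 25 °C · Measured by – luminescence of leftover ATP · Evaluation – percent inhibition relative to median high and low control wells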
WT yeast gro inh = growth inhibition of WT yeast, mitochondrial fusion screen. mitochondrial fusion phenotypic screen, WT strain. inhibition, % at 10 µM. hit rate 2.1% among 190,000; in the data active = inhibition above about 58%; tested in S. cerevisiae
CHOP inh = CHOP inhibition in unfolded protein response; inhibition, % at 10 µM; hit rate 3.8% among 220,000; CHO-K1 CHOP-promoter luciferase, tunicamycin-induced, 15-18 h; AID 2732;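 active = compounds that reduced the stress-induced luciferase reporter signal by more than about 70% of percent inhibition, limit read from the data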;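 note: 0% = tunicamycin plus vehicle and 100% = wells without tunicamycin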
GRIN3A LBD mod = NR3A (human) ligand-binding domain modulation; NR3A LBD differential scanning fluorimetry, Tm shift; 0% = protein alone, 100% = glycine-bound protein; Tm shift relative to glycine control, % at 25 µM; hit rate 2.5% among 340,000; AID 1259313;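 active = melting temperature shift of at least 10% of the positive control shift, at one fixed dose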
EBV gp42 block = EBV gp42 inhibition. Fluorescence polarization binding assay, mP read-out. AID 1085. inhibition, % (tested at 21.74 µM). hit rate 0.42% among 220,000. Q1HVG2; in the data active = inhibition above about 50%
Target sequence (Q1HVG2 whole entry, looked up): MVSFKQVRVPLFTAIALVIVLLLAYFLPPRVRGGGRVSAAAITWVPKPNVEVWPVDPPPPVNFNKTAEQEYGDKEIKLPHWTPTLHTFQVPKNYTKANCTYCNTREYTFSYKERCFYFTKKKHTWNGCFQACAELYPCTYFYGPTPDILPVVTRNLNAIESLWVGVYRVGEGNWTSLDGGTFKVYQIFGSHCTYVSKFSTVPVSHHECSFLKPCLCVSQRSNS
MPTP block = permeability transition pore inhibition | isolated mouse mitochondria, Ca2+ swelling absorbance, 30 min | inhibition, % at 10 µM | hit rate 1.4% among 360,000 | AID 602449;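 active = inhibition of 50% or more, scaled per plate between neutral and stimulator controls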;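 note: 0% = DMSO wells given calcium and 100% = 1 mM EGTA wells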
Active calls of the source: *. Shown are actives, neighbours in structure and some others; about 6.4% of the full set was active somewhere.

For COc1ccccc1-n1c(=O)oc2ccc(Cl)cc2c1=O the results were TbMetRS inhib -1, WT yeast gro inh 76*, CHOP inh 44, GRIN3A LBD mod 0, EBV gp42 block -14 and MPTP block -5.
For CCOc1ccc(C2C(C#N)=C(N)SC(N)=C2C#N)cc1OCC the results were TbMetRS inhib 0, WT yeast gro inh 19, CHOP inh -7, GRIN3A LBD mod -5, EBV gp42 block -58 and MPTP block 6.
For Cc1ccc(C)c(NC(=O)Cn2nc(-c3ccccc3)nc2-c2ccccc2)c1 the results were TbMetRS inhib -2, WT yeast gro inh 10, CHOP inh 87*, GRIN3A LBD mod -2, EBV gp42 block -4 and MPTP block -1.
COC(=O)c1sccc1N/N=C/c1cccc(OC)c1O was read as TbMetRS inhib -1, WT yeast gro inh 17, CHOP inh 83*, GRIN3A LBD mod 3, EBV gp42 block -2 and MPTP block 1.
For O=C(CCl)N1N=C(c2cccs2)CC1c1ccco1 (stereo not drawn) the results were TbMetRS inhib -1, WT yeast gro inh -32, CHOP inh 106*, GRIN3A LBD mod 0, EBV gp42 block -6 and MPTP block -1.
`CC(NC(=O)c1ccc(Br)cc1)c1ccc2c(c1)CCCC2` (stereo not drawn) gave TbMetRS inhib 0, WT yeast gro inh 63*, CHOP inh 20, GRIN3A LBD mod -4, EBV gp42 block -17 and MPTP block 24.
`Cc1ccc(Cl)cc1N1CCN(Cc2nnnn2Cc2ccco2)CC1` gave TbMetRS inhib 0, WT yeast gro inh 30, CHOP inh 72*, GRIN3A LBD mod 3, EBV gp42 block -5 and MPTP block 3.
Screening Cc1ccc(NC(=O)CN(C)CC(=O)NC2CCCc3ccccc32)cc1 (stereo not drawn) returned TbMetRS inhib 0, CHOP inh 23, GRIN3A LBD mod -1, EBV gp42 block -23 and MPTP block 2.
O=C(Nc1ccc(F)cc1)C1CC(=O)n2ncnc2N1 (stereo not drawn) was read as TbMetRS inhib 0, WT yeast gro inh 7, CHOP inh -9, GRIN3A LBD mod -1, EBV gp42 block -22 and MPTP block 1.
Screening COc1ccc(C(=O)COC(=O)/C=C/c2ccc(S(=O)(=O)Nc3cccc(S(N)(=O)=O)c3)cc2)cc1 returned TbMetRS inhib -1, WT yeast gro inh -23, CHOP inh 9, GRIN3A LBD mod 11*, EBV gp42 block -12 and MPTP block 14.
Cc1cccc(C)c1NC(=O)CN(C)CC(=O)Nc1ccccc1Br was read as TbMetRS inhib 0, WT yeast gro inh 66*, CHOP inh 10, GRIN3A LBD mod 0, EBV gp42 block 5 and MPTP block 0.
Screening Cc1ccc(NC(=O)c2ccc([N+](=O)[O-])o2)cc1C returned TbMetRS inhib -1, WT yeast gro inh 54, CHOP inh -54, GRIN3A LBD mod -1, EBV gp42 block -7 and MPTP block 0.
`CCc1ccc2[nH]c(=O)c(CN(Cc3nnnn3C3CCCC3)C3CCCCC3)cc2c1` gave TbMetRS inhib -1, WT yeast gro inh -2, CHOP inh 78*, GRIN3A LBD mod -1, EBV gp42 block -18 and MPTP block -1.
COC(=O)c1sccc1N/N=C/c1ccc(OC)c(OC)c1OC was read as TbMetRS inhib -1, WT yeast gro inh 7, CHOP inh -5, GRIN3A LBD mod -4, EBV gp42 block -2 and MPTP block -7.
For CCn1nnc(NC(=O)COc2cc(C)ccc2C(C)C)n1 the results were TbMetRS inhib 0, WT yeast gro inh -6, CHOP inh -6, GRIN3A LBD mod 1, EBV gp42 block -20 and MPTP block 0.
For Cc1cc(NS(=O)(=O)c2ccc(NS(=O)(=O)c3ccc(Br)cc3)cc2)no1 the results were TbMetRS inhib 0, GRIN3A LBD mod -2 and MPTP block -1.
Screening O=S(=O)(Nc1ccc(O)c(Sc2nc3ccccc3s2)c1)c1cccc2ccccc12 returned TbMetRS inhib 0, WT yeast gro inh 69*, CHOP inh 55, GRIN3A LBD mod 15*, EBV gp42 block 6 and MPTP block 34.
Screening CC1CCCC(C)N1C(=O)CSc1nc2ccccc2c(=O)[nH]1 (stereo not drawn) returned TbMetRS inhib 0, WT yeast gro inh -14, CHOP inh -9, GRIN3A LBD mod -1, EBV gp42 block -5 and MPTP block 0.
`O=C(CCNC(=O)c1ccccc1Cl)Nc1cccc(S(=O)(=O)N2CCCCC2)c1` gave TbMetRS inhib 0, GRIN3A LBD mod 4 and MPTP block -1.
`CC1CN(S(=O)(=O)c2ccc(C(=O)Nc3nnc(-c4ccc5c(c4)CCCC5)o3)cc2)CC(C)O1` (stereo not drawn) gave TbMetRS inhib 0, WT yeast gro inh 10, CHOP inh 104*, GRIN3A LBD mod 2, EBV gp42 block -9 and MPTP block -16.
Cc1onc(-c2ccccc2Cl)c1C(=O)Nc1nnc(C(C)C)s1 was read as TbMetRS inhib 0, WT yeast gro inh 11, CHOP inh 36, GRIN3A LBD mod 0, EBV gp42 block -8 and MPTP block 0.
Screening O=C(CCn1c(=O)oc2ccccc21)NCc1ccc2c(c1)OCO2 returned TbMetRS inhib 0, WT yeast gro inh -1, CHOP inh 23, GRIN3A LBD mod -4, EBV gp42 block -4 and MPTP block 0.
Screening COc1ccc(-n2c(-c3ccc(Br)cc3)c[n+]3c2CCC3)cc1 returned TbMetRS inhib 0, WT yeast gro inh 3, CHOP inh 1, GRIN3A LBD mod 0, EBV gp42 block -12 and MPTP block 0.
For COc1ccc(CCN(Cc2cc3cc(C)cc(C)c3nc2Cl)C(=O)C2CC2)cc1 the results were TbMetRS inhib 0, WT yeast gro inh 68*, CHOP inh -34, GRIN3A LBD mod 2, EBV gp42 block -7 and MPTP block 4.
`COc1ccccc1N1N=C(C(=O)c2ccccc2)C2C(=O)N(c3ccc(Br)cc3)C(=O)C21` (stereo not drawn) gave TbMetRS inhib 0, CHOP inh 8, GRIN3A LBD mod 7, EBV gp42 block 17 and MPTP block 3.
`Cc1cccn2c(=O)c3cc(C(=O)NC4CCS(=O)(=O)C4)n(Cc4ccccc4)c3nc12` (stereo not drawn) gave TbMetRS inhib 0, GRIN3A LBD mod -10 and MPTP block -1.
Screening CCCOc1ccc(C(=O)N/N=C/c2c[nH]c3ccc(Br)cc23)cc1 returned TbMetRS inhib -1, GRIN3A LBD mod 37* and MPTP block 2.
`COc1ccc(C(=O)CC(=O)c2ccccc2O)cc1OC` gave TbMetRS inhib -1, WT yeast gro inh -4, CHOP inh -29, GRIN3A LBD mod 15*, EBV gp42 block 12 and MPTP block 0.
`Cc1ccc(CNC(=O)c2nnn(-c3cccc(C)c3)c2N)cc1` gave TbMetRS inhib 0, WT yeast gro inh 18, CHOP inh 40, GRIN3A LBD mod 5, EBV gp42 block 3 and MPTP block -1.
CN(CCOc1ccc(Cl)cc1)C(=O)Cc1ccc(S(=O)(=O)N2CCOCC2)s1 was read as TbMetRS inhib 0, GRIN3A LBD mod -2 and MPTP block -2.
Cc1ccc(CNS(=O)(=O)c2ccc3c(c2)OCCO3)cc1 was read as TbMetRS inhib 1, WT yeast gro inh -12, CHOP inh 11, GRIN3A LBD mod 16*, EBV gp42 block -5 and MPTP block 2.
